Active and inactive are the calls of the source. No cut-off for these calls is given here.
Assays:
[1] = molecular target: T1, Ras guanyl-releasing protein 3 (Homo sapiens, UniProt Q8IV61); assay: Activation of GFP-tagged RasGRP3 (unknown origin) expressed in human LNCAP cells assessed as ERK1/2 phosphorylation after 30 mins by immunoblot method; type: cell-based
T1 sequence (Q8IV61 whole entry): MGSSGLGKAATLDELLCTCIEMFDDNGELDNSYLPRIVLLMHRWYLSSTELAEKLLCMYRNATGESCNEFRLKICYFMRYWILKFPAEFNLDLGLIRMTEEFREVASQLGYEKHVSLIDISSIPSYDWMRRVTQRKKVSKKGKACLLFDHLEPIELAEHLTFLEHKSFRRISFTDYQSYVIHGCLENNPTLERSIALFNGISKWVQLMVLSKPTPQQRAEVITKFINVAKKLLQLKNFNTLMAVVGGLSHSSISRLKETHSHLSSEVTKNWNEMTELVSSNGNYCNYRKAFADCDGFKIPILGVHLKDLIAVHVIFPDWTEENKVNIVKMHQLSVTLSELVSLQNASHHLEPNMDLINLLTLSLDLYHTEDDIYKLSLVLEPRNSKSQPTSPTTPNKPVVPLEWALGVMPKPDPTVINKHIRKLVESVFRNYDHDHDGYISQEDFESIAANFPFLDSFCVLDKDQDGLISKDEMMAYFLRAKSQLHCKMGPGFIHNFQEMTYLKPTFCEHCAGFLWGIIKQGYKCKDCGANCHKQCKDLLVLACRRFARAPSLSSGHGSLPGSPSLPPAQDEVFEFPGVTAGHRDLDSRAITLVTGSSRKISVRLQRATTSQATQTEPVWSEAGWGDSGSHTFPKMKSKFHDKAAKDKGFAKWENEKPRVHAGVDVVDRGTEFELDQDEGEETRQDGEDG
Procedure, shortened: (§1)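 Cells expressing GFP-RasGRP1/3 (HEK293 or LNCaP, 48 h after plating, transfected; expression checked by fluorescence 24-48 h later) or Ramos with endogenous RasGRP3 treated with half-log increasing concentrations (max 10 µM), 1000 nM PMA or DMSO, 37 °C, 30 min, 5% CO2. RasGTP by Raf1 RBD bead pulldown and anti-Pan-Ras immunoblot; pERK by western blot. Band intensities normalized to 1000 nM PMA; EC50 from n = 3.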

[2] = molecular target: T2, Protein kinase C delta type (Homo sapiens, UniProt Q05655); assay: Activation of PKCdelta (unknown origin) expressed in human LNCAP cells harboring GFP-tagged RasGRP1 assessed as phosphorylation at ser299 residues after 30 mins by immunoblot method; type: cell-based
T2 sequence (Q05655 whole entry): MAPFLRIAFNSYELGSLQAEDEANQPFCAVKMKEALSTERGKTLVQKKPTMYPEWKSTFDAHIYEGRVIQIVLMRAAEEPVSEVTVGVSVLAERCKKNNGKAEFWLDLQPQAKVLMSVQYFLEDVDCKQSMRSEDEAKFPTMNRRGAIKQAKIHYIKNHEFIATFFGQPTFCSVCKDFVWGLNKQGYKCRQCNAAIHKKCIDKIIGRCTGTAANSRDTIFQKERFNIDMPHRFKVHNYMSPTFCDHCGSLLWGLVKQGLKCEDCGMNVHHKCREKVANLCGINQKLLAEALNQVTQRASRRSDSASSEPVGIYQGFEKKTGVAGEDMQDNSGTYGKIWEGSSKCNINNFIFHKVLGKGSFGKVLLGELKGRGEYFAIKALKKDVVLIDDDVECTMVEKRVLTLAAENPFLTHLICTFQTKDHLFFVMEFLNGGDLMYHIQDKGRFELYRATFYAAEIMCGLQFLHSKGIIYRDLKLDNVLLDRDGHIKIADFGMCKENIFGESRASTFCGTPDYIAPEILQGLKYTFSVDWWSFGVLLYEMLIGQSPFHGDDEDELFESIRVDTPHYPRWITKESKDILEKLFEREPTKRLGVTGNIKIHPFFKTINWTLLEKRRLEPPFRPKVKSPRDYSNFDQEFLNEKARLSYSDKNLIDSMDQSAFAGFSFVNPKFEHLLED
Procedure, shortened: (§2)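 PKCδ activation read as phospho-S299 on western blots of lysates (50 µg protein, 10% SDS-PAGE, milk blocking, anti-PKCδS299 overnight). Cells: GFP-RasGRP1/3-transfected HEK293 or LNCaP, or Ramos, treated 30 min at 37 °C with half-log doses (maximum 10 µM), 1000 nM PMA or DMSO. Scanned intensities normalized to 1000 nM PMA; EC50 mean ± SEM, n = 3; values above 10 µM extrapolated.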

[3] = molecular target: T3, Ras guanyl-releasing protein 3 (Homo sapiens) (UniProt Q8IV61); assay: Displacement of [3H]PDBu from full length MBP-tagged human RasGRP3 expressed in Escherichia coli BL21 (DE3) after 5 mins in presence of phosphatidylserine by scintillation counting
T3 sequence (whole entry): T1 sequence (Q8IV61 whole entry)
Procedure, shortened: (§3)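 Competition of [3H]PDBu binding by polyethylene glycol precipitation, with 100 µg/ml phosphatidylserine and ≤0.003% Triton X-100, 5 min at 37 °C. Proteins: full-length purified human PKCα, PKCε; full-length RasGRP1; MBP-RasGRP3 from E. coli BL21(DE3) induced with 0.3 mM IPTG 6 h at room temperature. Ki mean ± SEM of ≥2 experiments, triplicate points.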

Homo sapiens [4] = species on record: Homo sapiens; assay: Selectivity ratio of EC50 for PKCdelta (unknown origin) expressed in HEK293 cells harboring GFP-tagged RasGRP3 to EC50 for GFP-tagged RasGRP3 (unknown origin) expressed in HEK293 cells; type: cell-based
Procedure, shortened: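 One EC50 comes from PKCδ S299 phosphorylation on immunoblot, the other from Ras-GTP pulled down on Raf1-RBD. Both signals normalised to 1000 nM PMA. EC50s above 10 µM are extrapolated.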

[5] = molecular target: T2, Protein kinase C delta type; assay: Activation of PKCdelta (unknown origin) expressed in human LNCAP cells harboring GFP-tagged RasGRP3 assessed as phosphorylation at ser299 residues after 30 mins by immunoblot method; type: cell-based; procedure, shortened: as §2
[6] = molecular target: T4, RAS guanyl-releasing protein 1 (Homo sapiens) (UniProt O95267); assay: Displacement of [3H]PDBu from full length MBP-tagged human RasGRP1 expressed in Escherichia coli BL21 (DE3) after 5 mins in presence of phosphatidylserine by scintillation counting; procedure, shortened: as §3
T4 sequence (whole entry): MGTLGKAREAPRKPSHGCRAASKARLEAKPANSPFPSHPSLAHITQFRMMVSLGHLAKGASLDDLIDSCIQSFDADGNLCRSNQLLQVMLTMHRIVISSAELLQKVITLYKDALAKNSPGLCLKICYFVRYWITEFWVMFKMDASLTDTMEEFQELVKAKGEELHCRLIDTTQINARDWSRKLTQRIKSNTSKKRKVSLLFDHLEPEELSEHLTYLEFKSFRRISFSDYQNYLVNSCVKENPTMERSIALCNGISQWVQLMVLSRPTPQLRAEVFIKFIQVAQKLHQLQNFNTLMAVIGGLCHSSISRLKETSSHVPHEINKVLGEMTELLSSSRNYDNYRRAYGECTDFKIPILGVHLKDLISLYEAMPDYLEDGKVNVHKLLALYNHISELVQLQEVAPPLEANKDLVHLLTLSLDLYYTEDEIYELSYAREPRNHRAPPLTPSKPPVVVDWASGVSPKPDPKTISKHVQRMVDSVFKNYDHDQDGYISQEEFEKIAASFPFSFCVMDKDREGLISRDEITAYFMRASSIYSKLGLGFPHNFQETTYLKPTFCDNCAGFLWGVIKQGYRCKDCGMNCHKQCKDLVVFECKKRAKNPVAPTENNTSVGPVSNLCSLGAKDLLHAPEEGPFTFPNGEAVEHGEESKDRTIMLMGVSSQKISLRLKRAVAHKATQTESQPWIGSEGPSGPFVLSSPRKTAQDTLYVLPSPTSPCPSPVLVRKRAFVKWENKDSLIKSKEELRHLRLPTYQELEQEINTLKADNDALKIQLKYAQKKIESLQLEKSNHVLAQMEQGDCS

[7] = molecular target: T1, Ras guanyl-releasing protein 3; assay: Activation of RasGRP3 in human Ramos cells after 30 mins by immunoblot method; type: cell-based; procedure, shortened: as §1
Homo sapiens [8] = species on record: Homo sapiens; assay: Selectivity ratio of EC50 for PKCdelta (unknown origin) expressed in human LNCAP cells harboring GFP-tagged RasGRP3 to EC50 for GFP-tagged RasGRP3 (unknown origin) expressed in human LNCAP cells; type: cell-based
Homo sapiens [9] = species on record: Homo sapiens; assay: Selectivity ratio of EC50 for PKCdelta in human Ramos cells expressing RasGRP3 to EC50 for RasGRP3 in human Ramos cells; type: cell-based
[10] = molecular target: T2, Protein kinase C delta type; assay: Activation of PKCdelta (unknown origin) expressed in HEK293 cells harboring GFP-tagged RasGRP1 assessed as phosphorylation at ser299 residues after 30 mins by immunoblot method; type: cell-based; procedure, shortened: as §2

EC50 [1]: 2.98 µM
EC50 [2]: 8.03 µM
inhibition [3]: Active
EC50 [5]: 8.28 µM
inhibition [6]: Active
EC50 [7]: 0.86 µM
EC50 [10]: 12.6 µM
SMILES: Cn1cc(/C=C2\CC(CO)(COC(=O)C(C)(C)C)OC2=O)c2ccccc21 (stereo not given)
Ratio EC50 (Homo sapiens [4]): 9.2
Ratio EC50 (Homo sapiens [8]): 12.9
Ratio EC50 (Homo sapiens [9]): 28.6

Reference: ChEMBL document CHEMBL4130626, “α-Arylidene Diacylglycerol-Lactones (DAG-Lactones) as Selective Ras Guanine-Releasing Protein 3 (RasGRP3) Ligands” (J Med Chem, 2018)
